Test results from ChEMBL document CHEMBL3856201, “5,10b-Ethanophenanthridine amaryllidaceae alkaloids inspire the discovery of novel bicyclic ring systems with activity against drug resistant cancer cells” (2016).
The source made the active and inactive calls. The calls are words filed in the database; no cut-off is given here.

Experiments:
[1] = Antiproliferative activity against drug-resistant human T98G cells after 48 to 96 hrs by MTT assay; format: functional
In short: (§1)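 MTT read-out. T98G and Hs683 cells were grown in DMEM with 10% FBS, glutamine, gentamicin and penicillin-streptomycin at 37 °C and 5% CO2. Compounds came from 100 or 50 mM DMSO stocks and were tested at 0.001–100 µM for 48–96 h. Controls were 0.1% DMSO (negative) and 1 µM phenyl arsine oxide (positive). The value is the mean concentration giving 50% viability loss; replicate number varied.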

[2] = Antiproliferative activity against patient-derived paclitaxel-resistant NCI-H2073 cells after 48 to 96 hrs by MTT assay; format: functional; settings: Homo sapiens
[3] = Antiproliferative activity against human HeLa cells after 48 hrs by MTT assay; format: functional
In short: (§2)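 HeLa cells were cultured in DMEM + 10% FBS and MCF-7 cells in RPMI + 10% FBS, both at 37 °C under 5% CO2. Compounds were diluted from DMSO stocks and applied for 48 h. Viability was read by MTT relative to DMSO control. The value is the concentration reducing viability by 50%, ±SD from two independent experiments of 4 replicates each.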

[4] = Antiproliferative activity against patient-derived TMZ-resistant GBM 031810 cells over-expressing MGMT after 48 to 96 hrs by MTT assay; format: functional; settings: Homo sapiens
[5] = Antiproliferative activity against patient-derived paclitaxel-sensitive NCI-H1993 cells after 48 to 96 hrs by MTT assay; format: functional; settings: Homo sapiens
[6] = Antiproliferative activity against drug-resistant human U251 cells after 48 to 96 hrs by MTT assay; format: functional; settings: U-251
In short: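 U251 cells were kept in 10% MEM with glutamine, gentamicin and penicillin-streptomycin at 37 °C and 5% CO2. After seeding they were grown 24–72 h and then given compounds at 0.001–100 µM (from 100 or 50 mM DMSO stocks) for 48–96 h. Viability was read by MTT. Vehicle control was 0.1% DMSO; 1 µM phenyl arsine oxide served as positive control. The result is the average 50%-viability-reducing concentration.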

[7] = Antiproliferative activity against drug-resistant human U87 cells after 48 to 96 hrs by MTT assay; format: functional, U-87MG ATCC; settings: U-87 MG
In short: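 U87 cells grown in DMEM with glutamine, gentamicin and penicillin-streptomycin (37 °C, 95% humidity, 5% CO2) were seeded and then treated with 0.001–100 µM compound for 48–96 h. Readout was MTT. Controls were 0.1% DMSO and 1 µM phenyl arsine oxide. The value is the average concentration reducing viability 50%.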

[8] = Antiproliferative activity against drug-sensitive human Hs683 cells after 48 to 96 hrs by MTT assay; format: functional; settings: Hs 683; in short: as §1
[9] = Antiproliferative activity against patient-derived TMZ-sensitive GBM 090909 cells after 48 to 96 hrs by MTT assay; format: functional; settings: Homo sapiens
In short: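 Primary GBM neurosphere cultures came from resected patient tumour. Tissue was minced, dissociated with 100 U/mL collagenase in neurobasal medium for 30 min at 37 °C, filtered through 70 µm, spun at 200 × g for 5 min, and grown in ultra-low attachment wells in neurobasal medium with B27. Compounds were applied at 0.001–100 µM for 48–96 h. MTT gave the average 50%-viability concentration.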

NCI-H1993 = assay: Potentiation of paclitaxel-induced cytotoxicity against patient-derived paclitaxel-sensitive NCI-H1993 cells assessed as reduction in cell viability up to 100 uM after 96 hrs by Celltiter-Glo luminescent assay; format: functional, cell-based; settings: Homo sapiens
In short: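 NCI-H1993 cells were seeded at 4×10^3 per well and grown 24 h. […] Viability was read by CellTiter-Glo luminescence. Predicted additivity was calculated by Bliss independence, Exy = Ex + Ey − ExEy.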

[10] = Antiproliferative activity against human MCF7 cells after 48 hrs by MTT assay; format: functional; settings: MCF7, 48 h; in short: as §2
[11] = Antiproliferative activity against human MES-SA cells after 48 to 96 hrs by MTT assay; format: functional
In short: (§3)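 Parent MES-SA and MES-SA/Dx5 uterine sarcoma cells were grown in RPMI-1640 with 10% FBS. The Dx5 line was kept in 500 nM doxorubicin after stepwise selection from 100 nM in twofold steps, about 2 passages per step. MTT assay used 0.001–100 µM compound for 48–96 h, with 0.1% DMSO and 1 µM phenyl arsine oxide controls. The ratio is the Dx5 GI50 divided by the parent GI50.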

[12] = Antiproliferative activity against drug-resistant human U373 cells after 48 to 96 hrs by MTT assay; format: functional, U-373MG ATCC; settings: U373 MG
In short: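 Culture was RPMI with 10% heat-inactivated FBS plus glutamine and antibiotics for U373 cells. Compound exposure was 0.001–100 µM for 48–96 h, with 0.1% DMSO and 1 µM phenyl arsine oxide as controls. The MTT assay gave the average concentration cutting viability by 50%; replicate numbers varied.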

[13] = Antiproliferative activity against human MES-SA/Dx5 cells after 48 to 96 hrs by MTT assay; format: functional; in short: as §3
[14] = Antiproliferative activity against drug-resistant human A549 cells up to 100 uM after 48 to 96 hrs by MTT assay relative to control; format: functional
In short: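 A549 cultures in RPMI with 10% heat-inactivated FBS were treated across a concentration range up to 100 µM, with phenyl arsine oxide as the nondiscriminate cytotoxic reference. Growth curves were read by MTT assay. Two independent experiments, each in 4 replicates.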

MES-SA = assay: Selectivity ratio of GI50 for human MES-SA/Dx5 cells to GI50 for human MES-SA cells; format: functional; in short: as §3
[15] = Antiproliferative activity against drug-resistant human A549 cells after 48 to 96 hrs by MTT assay; format: functional
In short: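 A549 cells grown in RPMI with 10% heat-inactivated FBS, 4 mM glutamine and antibiotics at 37 °C under 5% CO2. Compounds came from 100 or 50 mM DMSO stocks and were tested at 0.001–100 µM for 48–96 h. Read-out was MTT. The value is the mean concentration giving 50% viability loss, with varied replicate numbers. Controls were 0.1% DMSO (negative) and 1 µM phenyl arsine oxide (positive).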

HeLa S3 = assay: Inhibition of translation in human HeLaS3 assessed as induction of intact polysomes at 50 uM after 1 hr by UV-based […] method; format: functional
In short: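 HeLa S3 cells were exposed to 50 µM compound for 1 h, then analysed by polysome profiling against a DMSO-treated control profile.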

SMILES | GI50 [3] [µM] | GI50 [10] [µM] | also measured
O=C1C=CC2(C=C1)CCN(C(=O)C(F)(F)F)Cc1c2sc2ccccc12 | 10 | 7 | GI50 [1]: 15 µM; GI50 [2]: 50 µM; GI50 [4]: 8 µM; GI50 [5]: 12 µM; GI50 [6]: 4 µM; GI50 [7]: 6 µM; GI50 [8]: 5 µM; GI50 [9]: 7 µM; Activity (NCI-H1993): Active; GI50 [11]: 5 µM; GI50 [12]: 7 µM; GI50 [13]: 5 µM
O=C1C=C[C@]23CC[N@](Cc4ccsc42)[C@H]3C1 | 8 | 12 | –
COc1cc2c(cc1OC)[C@@]13C=CC(=O)C[C@@H]1[N@](CC3)C2 | 64 | > 100 | –
O=C1C=C[C@]23CC[N@](Cc4cscc42)[C@H]3C1 | 25 | 44 | –
Cn1nnc2c(C(N)=O)ncn2c1=O [TEMOZOLOMIDE] | – | – | GI50 [4]: > 1000 µM; GI50 [9]: 50 µM
O=C1C=CC2(C=C1)CCN(C(=O)C(F)(F)F)Cc1cc(OCc3ccccc3)c(OCc3ccccc3)cc12 | 17 | 25 | –
CC(=O)O[C@H]1C(=O)[C@@]2(C)[C@H]([C@H](OC(=O)c3ccccc3)[C@]3(O)C[C@H](OC(=O)[C@H](O)[C@@H](NC(=O)c4ccccc4)c4ccccc4)C(C)=C1C3(C)C)[C@]1(OC(C)=O)CO[C@@H]1C[C@@H]2O [PACLITAXEL] | – | – | GI50 [2]: 2.4 µM; GI50 [5]: 0.004 µM; inhibition (INH) [14]: 50%; GI50 [11]: 0.007 µM; RatioGI50 (MES-SA): >1000; GI50 [13]: 10 µM
C#CCCCC(=O)Oc1cc2c(cc1OC)[C@@]13C=CC(=O)C[C@@H]1[N@](CC3)C2 | 43 | 53 | –
COc1cc([C@@H]2c3cc4c(cc3[C@H](O)[C@H]3COC(=O)[C@H]23)OCO4)cc(OC)c1OC [PODOFILOX] | – | – | inhibition (INH) [14]: 50%
COc1cc2c(cc1OC)C1(C=CC(=O)C=C1)CCN(C(=O)C(F)(F)F)C2 | 83 | > 100 | –
O=C1C=CC2(C=C1)CCN(C(=O)C(F)(F)F)Cc1cc(OCc3ccccc3)ccc12 | 16 | 40 | –
COc1cc2c(cc1OCc1ccccc1)C[N@@]1CC[C@@]23C=CC(=O)C[C@H]13 | 12 | 15 | –
COc1cc2c(cc1OCc1ccccc1)C1(C=CC(=O)C=C1)CCN(C(=O)C(F)(F)F)C2 | 34 | 34 | –
COc1cc2c(cc1OCc1ccccc1)CN(C(=O)C(F)(F)F)CCC21C=CC(=O)C=C1 | 38 | 48 | –
O=C1C=CC2(C=C1)CCN(C(=O)C(F)(F)F)Cc1cccc(OCc3ccccc3)c12 | 11 | 14 | –
O[C@H]1C=C[C@@]23c4cc5c(cc4CN(C[C@@H]2O)[C@H]3C1)OCO5 | – | – | GI50 [1]: 99 µM; GI50 [6]: 41 µM; GI50 [7]: 38 µM; GI50 [8]: 27 µM; GI50 [12]: 53 µM
O=C1C=C[C@]23CC[N@](Cc4cc5c(cc42)OCO5)[C@H]3C1 | 25 | 24 | –

SMILES | GI50 [3] [µM] | GI50 [10] [µM] | also measured
O=C1C=C[C@]23CC[N@](Cc4cc(OCc5ccccc5)c(OCc5ccccc5)cc42)[C@H]3C1 | 3 | 4 | GI50 [1]: 7 µM; GI50 [15]: 4 µM; GI50 [6]: 5 µM; GI50 [7]: 5 µM; GI50 [8]: 6 µM; GI50 [11]: 2 µM; GI50 [12]: 7 µM; GI50 [13]: 7 µM
O=C1C=C[C@]23CC[N@](Cc4c2ccc2c4OCO2)[C@H]3C1 | 61 | 73 | –
COc1cc2c(cc1OC(=O)c1ccccc1)C[N@@]1CC[C@@]23C=CC(=O)C[C@H]13 | 35 | 45 | –
O=C1C=C[C@]23CC[N@](Cc4cccc(OCc5ccccc5)c42)[C@H]3C1 | 7 | 11 | –
O[C@H]1[C@H]2c3cc4c(cc3CN3CCC(=C[C@@H]1O)[C@H]23)OCO4 | – | – | inhibition (HeLa S3): Active
CO[C@@H]1C=C[C@@]23c4cc5c(cc4CN(C[C@@H]2O)[C@H]3C1)OCO5 | – | – | inhibition (HeLa S3): Active
O=C1C=CC2(C=C1)CCN(C(=O)C(F)(F)F)Cc1cc3c(cc12)OCO3 | 24 | 30 | –
COc1cc2c(cc1O)CN(C(=O)C(F)(F)F)CCC21C=CC(=O)C=C1 | > 100 | > 100 | –
COc1cc2c(cc1O)C[N@@]1CC[C@@]23C=CC(=O)C[C@H]13 | > 100 | > 100 | –
O=C1C=CC2(C=C1)CCN(C(=O)C(F)(F)F)Cc1c2ccc2c1OCO2 | > 100 | > 100 | –
COc1cc2c(cc1OC(C)=O)C[N@@]1CC[C@@]23C=CC(=O)C[C@H]13 | > 100 | > 100 | –
COc1cc2c(cc1O)C[N@@]1CC[C@@]23C=C/C(=N/O)C[C@H]13 | > 100 | > 100 | –
COc1cc2c(cc1OCc1ccccc1)[C@@]13C=CC(=O)C[C@@H]1[N@](CC3)C2 | 17 | 17 | –
CC[C@]1(O)C[C@@H]2CN(CCc3c([nH]c4ccccc34)[C@@](C(=O)OC)(c3cc4c(cc3OC)N(C)[C@H]3[C@@](O)(C(=O)OC)[C@H](OC(C)=O)[C@]5(CC)C=CCN6CC[C@]43[C@@H]65)C2)C1 [VINBLASTINE] | – | – | RatioGI50 (MES-SA): >1000
O=C1C=C[C@]23CC[N@](Cc4cc5c(cc42)OCCO5)[C@H]3C1 | 13 | 19 | –
O=C1C=CC2(C=C1)CCN(C(=O)C(F)(F)F)Cc1cc3c(cc12)OCCO3 | 21 | 34 | –
O=C1C=C[C@]23CC[N@](Cc4cc(OCc5ccccc5)ccc42)[C@H]3C1 | 8 | 14 | –
